Experimental data: ChEMBL document CHEMBL1152788, “Naphthylisopropylamine and N-benzylamphetamine derivatives as monoamine oxidase inhibitors” (Bioorg Med Chem, 2009)
pKi: −log10 of the molar value. Where a name gives a salt, the structure may show the parent alone.

Legend:
[1] = molecular target: T1, Amine oxidase [flavin-containing] B (Rattus norvegicus, UniProt P19643); assay: Inhibition of MAOB in rat brain mitochondria
T1 sequence (P19643 whole entry): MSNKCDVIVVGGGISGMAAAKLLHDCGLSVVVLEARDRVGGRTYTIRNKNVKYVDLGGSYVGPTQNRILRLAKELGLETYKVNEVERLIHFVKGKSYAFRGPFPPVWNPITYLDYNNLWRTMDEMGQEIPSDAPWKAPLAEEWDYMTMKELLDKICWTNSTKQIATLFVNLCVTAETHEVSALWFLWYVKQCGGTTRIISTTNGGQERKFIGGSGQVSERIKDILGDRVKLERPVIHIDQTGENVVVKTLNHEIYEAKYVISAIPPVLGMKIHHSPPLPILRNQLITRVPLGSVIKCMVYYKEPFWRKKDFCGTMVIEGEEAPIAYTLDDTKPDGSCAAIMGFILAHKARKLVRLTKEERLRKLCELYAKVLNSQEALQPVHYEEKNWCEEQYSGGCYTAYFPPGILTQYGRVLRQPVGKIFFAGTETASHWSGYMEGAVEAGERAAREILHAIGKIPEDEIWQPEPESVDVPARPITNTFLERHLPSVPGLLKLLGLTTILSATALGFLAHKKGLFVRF
How it was run: (§1)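 Substrate is 5-HT for MAO-A and DMAPEA for MAO-B. Substrates and their metabolites are measured by HPLC with electrochemical detection. Percent inhibition is taken against enzyme treated the same way without inhibitor and plotted against −log inhibitor concentration to give IC50. Runs are at least two independent experiments, each in triplicate. Ki is from IC50 by Cheng–Prusoff, using the substrate's Km.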

[2] = molecular target: T2, Amine oxidase [flavin-containing] A (Rattus norvegicus, UniProt P21396); assay: Inhibition of MAOA in rat brain mitochondria; how it was run: as §1
T2 sequence (P21396 whole entry): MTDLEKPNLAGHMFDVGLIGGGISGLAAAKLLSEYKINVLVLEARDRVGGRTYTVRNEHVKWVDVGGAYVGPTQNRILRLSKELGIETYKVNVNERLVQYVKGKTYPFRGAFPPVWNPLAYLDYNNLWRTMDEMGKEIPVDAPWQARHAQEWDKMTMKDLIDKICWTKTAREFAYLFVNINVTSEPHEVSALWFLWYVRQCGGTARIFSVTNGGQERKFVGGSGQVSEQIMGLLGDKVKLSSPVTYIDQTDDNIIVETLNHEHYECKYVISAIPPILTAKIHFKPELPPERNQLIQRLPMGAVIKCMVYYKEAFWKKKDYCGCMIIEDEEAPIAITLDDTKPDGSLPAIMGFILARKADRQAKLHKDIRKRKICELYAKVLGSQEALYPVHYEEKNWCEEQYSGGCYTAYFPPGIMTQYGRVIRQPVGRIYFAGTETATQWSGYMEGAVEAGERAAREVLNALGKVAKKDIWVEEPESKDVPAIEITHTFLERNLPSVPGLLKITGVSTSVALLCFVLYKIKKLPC

| Structure (SMILES) | pKi [1] | pKi [2] |
| --- | --- | --- |
| CCOc1ccc(CC(C)N)cc1 (stereo unspecified) | < 4.00 | 6.66 |
| COc1ccc2cc(CC(C)N)ccc2c1 (stereo unspecified) | 4.79 | 6.74 |
| CCCCOc1ccc2cc(CC(C)N)ccc2c1 (stereo unspecified) | – | 5.82 |
| CCOc1ccc2cc(CC(C)N)ccc2c1 (stereo unspecified) | 4.87 | 6.35 |
| CSc1ccc2cc(CC(C)N)ccc2c1 (stereo unspecified) | – | 6.30 |
| CCCOc1ccc(CC(C)N)cc1 (stereo unspecified) | < 4.00 | 6.89 |
| CCCCOc1ccc2cc(CC(C)NCc3ccccc3)ccc2c1 (stereo unspecified) | 4.65 | 4.84 |
| CC(N)Cc1ccc2cc(OCc3ccccc3)ccc2c1 (stereo unspecified) | 5.59 | 5.42 |
| CCCCOc1ccc(CC(C)N)cc1 (stereo unspecified) | < 4.00 | 6.49 |
| CC(N)Cc1ccc(OCc2ccccc2)cc1 (stereo unspecified) | 6.15 | 5.47 |
| CSc1ccc(CC(C)NCc2ccc(O)cc2)cc1 (stereo unspecified) | < 4.00 | < 4.00 |
| COc1ccc(CNC(C)Cc2ccc(SC)cc2)cc1 (stereo unspecified) | – | < 4.00 |
| CCCCOc1ccc(CNC(C)Cc2ccc(SC)cc2)cc1 (stereo unspecified) | – | 4.05 |
| CSc1ccc(CC(C)NCc2ccccc2)cc1 (stereo unspecified) | < 4.00 | < 4.00 |
| CSc1ccc(CC(C)NCc2ccc(OCc3ccccc3)cc2)cc1 (stereo unspecified) | – | < 4.00 |
| CC(N)Cc1cccc2ccccc12 (stereo unspecified) | < 4.00 | 5.25 |
| CC(N)Cc1ccc2ccccc2c1 (stereo unspecified) | < 4.00 | 6.38 |
| CCCOc1ccc2cc(CC(C)N)ccc2c1 (stereo unspecified) | 4.87 | 6.17 |
| COc1ccc2cc(CC(C)NCc3ccccc3)ccc2c1 (stereo unspecified) | 4.61 | 5.16 |
| CSc1ccc(CC(C)N)cc1 (stereo unspecified) [4-METHYLTHIOAMPHETAMINE] | – | 6.60 |
| CC(N)Cc1ccccc1 (stereo unspecified) [AMPHETAMINE SULFATE] | – | 4.91 |
| COc1ccc(CC(C)N)cc1 (stereo unspecified) [PARA-METHOXYAMPHETAMINE] | – | 6.60 |
